This note sets out measurements from ChEMBL document CHEMBL1149224, “Direct superoxide anion scavenging by a highly water-dispersible carotenoid phospholipid evaluated by electron paramagnetic resonance (EPR) spectroscopy” (2004).

What all share (format): functional
For experiment [1], the species on record is Homo sapiens. Briefly: Mean percent inhibition of aqueous superoxide anion production in isolated human neutrophil assay at 3 mM using ethanol as solvent. The method, boiled down:
(§1)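 Human PMNs from one donor's venous blood were isolated on a Percoll gradient (1.080 g/mL, 400g, 20 min, 20 C), erythrocytes removed by hypotonic lysis, and cells washed in PAG buffer (PIPES pH 7.4, 0.003% HSA, 0.1% glucose). Carotenoid phospholipid isomer mix was taken from a 41.2% EtOH stock (0.4% EtOH final). Cells were preincubated 5 min, then PMA-stimulated. The DEPMPO-OOH adduct (10 mM DEPMPO) was read by X-band EPR, and % inhibition set against the no-compound control.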

The species named for experiment [2] is Homo sapiens. Briefly: Mean percent inhibition of aqueous superoxide anion production in isolated human neutrophil assay at 0.5 mM using water as solvent. The method, boiled down:
(§2)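 The carotenoid phospholipid isomer mix was dispersed in deionized water without heat, detergent or additives. Isolated human PMNs (Percoll gradient, hypotonic erythrocyte lysis, washed in PIPES-HSA-glucose buffer, pH 7.4) were preincubated 5 min with the suspension, then PMA-stimulated. Superoxide was spin-trapped with 10 mM DEPMPO and the DEPMPO-OOH signal measured by X-band EPR. Inhibition is expressed relative to the no-compound control signal.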

Experiment [3] is filed under the species Homo sapiens. Briefly: Mean percent inhibition of aqueous superoxide anion production in isolated human neutrophil assay at 10 mM using water as solvent. The method, boiled down:
as §2

For experiment [4], the species on record is Homo sapiens. Briefly: Mean percent inhibition of aqueous superoxide anion production in isolated human neutrophil assay at 3 mM using water as solvent. In outline: as §2
Experiment [5] is filed under the species Homo sapiens. The experiment can be described thus: Mean percent inhibition of aqueous superoxide anion production in isolated human neutrophil assay at 1 mM using water as solvent. The method, boiled down: as §2
Experiment [6] is filed under the species Homo sapiens. Briefly: Mean percent inhibition of aqueous superoxide anion production in isolated human neutrophil assay at 0.1 mM using ethanol as solvent. In outline:
as §1

For experiment [7], the species on record is Homo sapiens. The experiment can be described thus: Mean percent inhibition of aqueous superoxide anion production in isolated human neutrophil assay at 0.3 mM using ethanol as solvent. In outline: as §1
The species named for experiment [8] is Homo sapiens. The experiment can be described thus: Mean percent inhibition of aqueous superoxide anion production in isolated human neutrophil assay at 0.5 mM using ethanol as solvent. The method, boiled down:
as §1

For experiment [9], the species on record is Homo sapiens. The experiment can be described thus: Mean percent inhibition of aqueous superoxide anion production in isolated human neutrophil assay at 1 mM using ethanol as solvent. The method, boiled down: as §1

For `CC1=C(/C=C/C(C)=C/C=C/C(C)=C/C=C/C=C(C)/C=C/C=C(\C)C(=O)OC(CO)COP(=O)([O-])OCC[N+](C)(C)C)C(C)(C)CCC1.CC1=C(/C=C/C(C)=C/C=C/C(C)=C/C=C/C=C(C)/C=C/C=C(\C)C(=O)OCC(CO)OP(=O)([O-])OCC[N+](C)(C)C)C(C)(C)CCC1.CC1=C(/C=C/C(C)=C/C=C/C(C)=C/C=C/C=C(C)/C=C/C=C(\C)C(=O)OCC(O)COP(=O)([O-])OCC[N+](C)(C)C)C(C)(C)CCC1` (stereo not given), the Mean inhibition in the experiment filed under Homo sapiens [1] is 98.7%; in the experiment listed under Homo sapiens [2] it was 18.2%; in the experiment filed under Homo sapiens [3] it was 94.3%; in the experiment filed under Homo sapiens [4], 51.8%; in the experiment filed under Homo sapiens [5], 24.6%; in the experiment filed under Homo sapiens [6], 13.3%. Also, the values for the Mean inhibition in the experiment filed under Homo sapiens [7], in the experiment filed under Homo sapiens [8] and in the experiment filed under Homo sapiens [9] were 31.3%, 61.7% and 79.3%, respectively.

In the experiment filed under Homo sapiens [6], `CC1=C(/C=C/C(C)=C/C=C/C(C)=C/C=C/C=C(C)/C=C/C=C(C)/C=C/C2=C(C)C(=O)C(OC(=O)CCC(=O)[O-])CC2(C)C)C(C)(C)CC(OC(=O)CCC(=O)[O-])C1=O.[Na+].[Na+]` (stereo not given) [DISODIUM SALT DISUCCINATE DIESTER OF ASTAXANTHIN] returned a Mean inhibition of 38%.
